Assays:
Assay type in all cases: functional
[1] = target: T1, Adenosine receptor A3 (Homo sapiens) (UniProt P0DMS8); test: (§1) Antagonist activity at human adenosine A3 receptor after 15 to 30 mins
T1 sequence (whole entry): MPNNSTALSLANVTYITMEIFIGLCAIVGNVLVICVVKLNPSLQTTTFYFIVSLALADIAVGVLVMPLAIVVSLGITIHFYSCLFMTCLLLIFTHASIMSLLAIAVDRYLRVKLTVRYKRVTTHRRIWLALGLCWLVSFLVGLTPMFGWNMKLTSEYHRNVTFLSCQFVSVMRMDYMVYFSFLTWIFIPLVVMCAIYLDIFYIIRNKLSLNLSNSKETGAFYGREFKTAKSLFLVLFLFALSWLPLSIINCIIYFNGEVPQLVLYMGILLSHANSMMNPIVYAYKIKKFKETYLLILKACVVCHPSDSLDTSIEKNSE

Adenosine receptor A1 [2] = target: T2, Adenosine receptor A1 (Homo sapiens, UniProt P30542); test: Antagonist activity at human adenosine A1 receptor
T2 sequence (P30542 whole entry): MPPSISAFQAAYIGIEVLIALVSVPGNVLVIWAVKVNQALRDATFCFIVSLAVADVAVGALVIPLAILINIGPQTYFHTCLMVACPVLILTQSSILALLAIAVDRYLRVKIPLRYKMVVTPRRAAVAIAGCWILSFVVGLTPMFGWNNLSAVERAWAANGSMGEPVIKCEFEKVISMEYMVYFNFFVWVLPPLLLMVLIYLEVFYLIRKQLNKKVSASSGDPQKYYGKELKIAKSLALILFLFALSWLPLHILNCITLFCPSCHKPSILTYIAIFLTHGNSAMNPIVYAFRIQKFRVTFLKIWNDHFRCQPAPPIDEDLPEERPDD
Outline: (§2)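 Clones coexpressing mitochondrial apoaequorin and Gα16 were collected in PBS with 5 mM EDTA. They were loaded with 5 µM coelenterazine H for 4 h at room temperature, washed, and mixed with compound, and aequorin light was recorded for 30 s. Duplicates at eight concentrations from 3000 to 1 nM were fitted by sigmoidal nonlinear regression and expressed as percent of agonist response.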

Adenosine receptor A3 [3] = target: T3, Adenosine receptor A3 (Homo sapiens, UniProt P0DMS8); test: Agonist activity at human adenosine A3 receptor after 15 to 30 mins
T3 sequence (P0DMS8 whole entry): T1 sequence (whole entry)
Outline: (§3)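 AequoScreen cells expressing recombinant human A3 receptor and Gα16 were cultured at least one week, harvested with PBS-EDTA, and loaded overnight at room temperature with coelenterazine H in DMEM-F12 with 0.1% BSA. Cells were injected onto compound and aequorin luminescence was read. Duplicates at 100 µM–0.01 nM (eight concentrations) were normalised to saturating (EC100) IB-MECA to give EC50.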

Adenosine receptor A1 [4] = target: T2, Adenosine receptor A1; test: Agonist activity at human adenosine A1 receptor; outline: as §2
[5] = target: T1, Adenosine receptor A3 (Homo sapiens); test: Agonist activity at human adenosine A3 receptor after 15 to 30 mins relative to IB-MECA; outline: as §3
Adenosine receptor A3 [6] = target: T3, Adenosine receptor A3; test: as §1

Row | SMILES | Imax [1] [%] | IC50 (Adenosine receptor A1 [2]) [µM] | EC50 (Adenosine receptor A3 [3]) [µM] | EC50 (Adenosine receptor A1 [4]) [µM] | Emax [5] [%] | IC50 (Adenosine receptor A3 [6]) [µM]
1 | CNC(=O)[C@@]12CN[C@@H]([C@H](n3cnc4c(NCc5cccc(I)c5)ncnc43)O1)[C@@H]2O | 100 | > 3 | > 100 | > 3 | – | –
2 | CNC(=O)[C@H]1O[C@@H](n2cnc3c(N)ncnc32)[C@H](OC)[C@@H]1O | – | – | 0.453 | – | 100 | –
3 | OC[C@@]12CO[C@@H]([C@H](n3cnc4c(NCc5cccc(I)c5)ncnc43)O1)[C@@H]2O | 100 | – | > 100 | – | – | 0.15
4 | Nc1ncnc2c1ncn2[C@@H]1O[C@@]2(CO)CO[C@@H]1[C@@H]2O | – | – | > 100 | – | – | > 100
5 | CO[C@@H]1[C@H](O)[C@@H](CO)O[C@H]1n1cnc2c(NCc3cccc(I)c3)ncnc21 | 100 | > 3 | > 100 | > 3 | – | 0.0017
6 | CO[C@@H]1[C@H](O)[C@@H](CO)O[C@H]1n1cnc2c(N)ncnc21 | 100 | > 3 | > 100 | > 3 | – | 0.015
7 | Nc1ncnc2c1ncn2[C@@H]1O[C@@]2(CO)CN[C@@H]1[C@@H]2O | – | – | > 100 | – | – | > 100
8 | CNC(=O)[C@@]12CN[C@@H]([C@H](n3cnc4c(N)ncnc43)O1)[C@@H]2O | 100 | – | > 100 | – | – | 0.17
9 | OC[C@@]12CN[C@@H]([C@H](n3cnc4c(NCc5cccc(I)c5)ncnc43)O1)[C@@H]2O | 100 | > 3 | > 100 | > 3 | – | 0.0082
10 | CNC(=O)[C@@]12CO[C@@H]([C@H](n3cnc4c(N)ncnc43)O1)[C@@H]2O | – | – | > 100 | – | – | > 100
11 | CNC(=O)[C@@]12CO[C@@H]([C@H](n3cnc4c(NCc5cccc(I)c5)ncnc43)O1)[C@@H]2O | – | – | > 100 | – | – | > 100
12 | CNC(=O)[C@H]1O[C@@H](n2cnc3c(NCc4cccc(I)c4)ncnc32)[C@H](OC)[C@@H]1O | – | > 3 | 0.0019 | > 3 | 100 | –

From ChEMBL document CHEMBL1149615, “Design, synthesis, and biological evaluation of LNA nucleosides as adenosine A3 receptor ligands” (Bioorg Med Chem, 2007)
